Measurements taken from ChEMBL document CHEMBL1127046, “Antitumor agents. 3. Synthesis and biological activity of 4 beta-alkyl derivatives containing hydroxy, amino, and amido groups of 4'-O-demethyl-4-desoxypodophyllotoxin as antitumor agents” (J Med Chem, 1993).

How the values were obtained:
ACHN = assay: Inhibition of growth of renal cancer ACHN cell line; format: functional; conditions: Homo sapiens, read-out: ED50 (the source's name)
In short: (§1)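 Human tumour cell lines plated and grown 24 h in a CO2 incubator, then exposed to compound for 96 or 4 h. Cells counted by hemocytometer. IC50 is the concentration giving 50% reduction in cell number versus untreated control.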

A549 = assay: Inhibition of growth of lung non-small cell carcinoma A-549 cell line; format: functional; conditions: Homo sapiens, read-out: ED50 (the source's name)
In short: (§2)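 Cells were seeded and cultured for 24 h, then exposed to drug for 96 or 4 h. Cells were counted by hemocytometer. IC50 is the concentration giving a 50% reduction in cell number relative to control.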

[1] = Inhibition of growth of colon carcinoma COLO 2-1 cell line; format: functional; conditions: Homo sapiens, read-out: ED50 (the source's name); in short: as §2
COLO 320DM [2] = assay: Inhibition of growth of colon cancer COLO 320DM cell line; format: functional; conditions: Homo sapiens, read-out: ED50 (the source's name); in short: as §2
Homo sapiens = organism: Homo sapiens; assay: Inhibition of growth of hepatoma HLE cell line; format: functional; conditions: read-out: ED50 (the source's name); in short: as §2
[3] = Inhibition of growth of renal cancer G-402 cell line; format: functional; conditions: Homo sapiens, read-out: ED50 (the source's name); in short: as §1
[4] = Inhibition of growth of hepatoma HLF cell line; format: functional; conditions: Homo sapiens, read-out: ED50 (the source's name); in short: as §2
L1210 [5] = assay: The number of mice survived for 30 days at the dose of 2.5 (mg/kg/day); format: functional, Mus musculus
L1210 [6] = assay: Antitumor activity in vivo expressed as the percentage increase in life span at the dose of 2.5 (mg/kg/day); format: functional, Mus musculus
[7] = system: Lewis lung carcinoma cell line; assay: Increased life span at the dose of 0.77 (mg/kg/day); format: functional, Mus musculus
[8] = system: Lewis lung carcinoma cell line; assay: Increased life span at the dose of 1.3 (mg/kg/day); format: functional, Mus musculus
[9] = system: Lewis lung carcinoma cell line; assay: Increased life span at the dose of 2.3 (mg/kg/day); format: functional, Mus musculus
[10] = system: Lewis lung carcinoma cell line; assay: Increased life span at the dose of 4 (mg/kg/day) (number of survivors); format: functional, Mus musculus
[11] = system: Lewis lung carcinoma cell line; assay: Increased life span at the dose of 7 (mg/kg/day); format: functional, Mus musculus
[12] = system: Lewis lung carcinoma cell line; assay: Mean body weight change after inoculation of 3.2 x 10 e 5 cells iv and administration of compounds iv from days 1-5 at the dose of 0.77 (mg/kg/day); format: functional, Mus musculus
In short: (§3)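 Male BDF1 mice (5 weeks) given 3.2 x 10^5 Lewis lung carcinoma cells iv on day 0, then dosed iv on days 1–5. Seven mice per group, 14 controls. Mean body weight change (g) taken from day 0 to day 6.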

[13] = system: Lewis lung carcinoma cell line; assay: Mean body weight change after inoculation of 3.2 x 10 e 5 cells iv and administration of compounds iv from days 1-5 at the dose of 2.3 (mg/kg/day); format: functional, Mus musculus; in short: as §3
[14] = system: Lewis lung carcinoma cell line; assay: Percentage inhibition of tumor growth at the Lewis lung dose of 1.3 (mg/kg/ day); format: functional, Mus musculus
In short: (§4)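 Lewis lung carcinoma fragments (2 mm3) implanted sc into male BDF1 mice (5 weeks) on day 0. Compound given iv on days 4–8, in saline or saline with 3.5% DMSO and 6.5% Tween 80. Seven mice per group, 10 controls. Percent inhibition from mean tumour weight versus control on day 17; p<0.05, 0.01 or 0.001 versus control.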

[15] = system: Lewis lung carcinoma cell line; assay: Percentage inhibition of tumor growth at the Lewis lung dose of 2.3 (mg/kg/ day); format: functional, Mus musculus; in short: as §4
[16] = system: Lewis lung carcinoma cell line; assay: Percentage inhibition of tumor growth at the Lewis lung dose of 4 (mg/kg/ day); format: functional, Mus musculus; in short: as §4
[17] = system: Lewis lung carcinoma cell line; assay: Mean body weight change after inoculation of 3.2 x 10 e 5 cells iv and administration of compounds iv from days 1-5 at the dose of 4 (mg/kg/day); format: functional, Mus musculus; in short: as §3
[18] = system: Lewis lung carcinoma cell line; assay: Mean body weight change after inoculation of 3.2 x 10 e 5 cells iv and administration of compounds iv from days 1-5 at the dose of 7 (mg/kg/day); format: functional, Mus musculus; in short: as §3
P388 [19] = assay: Cytotoxicity against P388 leukemia; format: functional, cell-based; conditions: Mus musculus
P388 [20] = assay: Antitumor activity in vivo expressed as the percentage increase in life span at the P388 dose of 0.8 (mg/kg/day); format: functional, Mus musculus
In short: (§5)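 P388 leukaemia, 1 × 10^6 cells given sc to male CDF1 mice (5 weeks old) on day 0. Drug was dosed iv on days 1–5 in saline with 3.5% DMSO and 6.5% Tween 80. Groups had 7 mice; controls had 10. ILS was calculated from mean survival time of treated versus control mice, excluding 30-day survivors.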

P388 [21] = assay: Antitumor activity in vivo expressed as the percentage increase in life span at the P388 dose of 1.3 (mg/kg/day); format: functional, Mus musculus; in short: as §5
P388 [22] = assay: Antitumor activity in vivo expressed as the percentage increase in life span at the P388 dose of 2.3 (mg/kg/day); format: functional, Mus musculus; in short: as §5
[23] = Inhibition of growth of lung non-small cell carcinoma PC-7 cell line; format: functional; conditions: Homo sapiens, read-out: ED50 (the source's name); in short: as §2
[24] = Inhibition of growth of lung small cell carcinoma RERF-LC-MA cell line; format: functional; conditions: Homo sapiens; read-out: ED50 (the source's name); in short: as §2
SBC-3 = assay: Inhibition of growth of lung small cell carcinoma SBC-3 cell line; format: functional; conditions: Homo sapiens, read-out: ED50 (the source's name); in short: as §1
[25] = Inhibition of DNA topoisomerase II from rat liver measured as 50% reduction in the amount of minicircle DNA relative to the control
Tubulin = Tubulin (Bos taurus, UniProt Q6B856+Q862L2+Q862F3); assay: Drug concentration needed to produce a 50% reduction of bovine brain tubulin polymerization relative to the control
COLO 320DM [26] = assay: Inhibition of growth of colon carcinoma COLO 320DM cell line; format: functional; conditions: Homo sapiens, read-out: ED50 (the source's name); in short: as §2
L1210 [27] = assay: The number of mice survived for 30 days at the dose of 1.3 (mg/kg/day); format: functional, Mus musculus
L1210 [28] = assay: Antitumor activity in vivo expressed as the percentage increase in life span at the dose of 1.3 (mg/kg/day); format: functional, Mus musculus
[29] = system: Lewis lung carcinoma cell line; assay: Increased life span at the lewis lung dose of 0.25 (mg/kg/day); format: functional, Mus musculus
[30] = system: Lewis lung carcinoma cell line; assay: Increased life span at the lewis lung dose of 0.44 (mg/kg/day); format: functional, Mus musculus
[31] = system: Lewis lung carcinoma cell line; assay: Increased life span at the lewis lung dose of 0.77 (mg/kg/day); format: functional, Mus musculus
[32] = system: Lewis lung carcinoma cell line; assay: Increased life span at the lewis lung dose of 1.3 (mg/kg/day); format: functional, Mus musculus
[33] = system: Lewis lung carcinoma cell line; assay: Mean body weight change after inoculation of 3.2 x 10 e 5 cells iv and administration of compounds iv from days 1-5 at the dose of 0.25 (mg/kg/day); format: functional, Mus musculus; in short: as §3
[34] = system: Lewis lung carcinoma cell line; assay: Mean body weight change after inoculation of 3.2 x 10 e 5 cells iv and administration of compounds iv from days 1-5 at the dose of 0.44 (mg/kg/day); format: functional, Mus musculus; in short: as §3
[35] = system: Lewis lung carcinoma cell line; assay: Mean body weight change after inoculation of 3.2 x 10 e 5 cells iv and administration of compounds iv from days 1-5 at the dose of 1.3 (mg/kg/day); format: functional, Mus musculus; in short: as §3
P388 [36] = assay: Antitumor activity in vivo expressed as the percentage increase in life span at the P388 dose of 0.4 (mg/kg/day); format: functional, Mus musculus; in short: as §5
P388 [37] = assay: Antitumor activity in vivo expressed as the percentage increase in life span at the P388 dose of 0.3 (mg/kg/day); format: functional, Mus musculus; in short: as §5
[38] = system: Lewis lung carcinoma cell line; assay: Percentage inhibition of tumor growth at the lewis lung dose of 0.3 (mg/kg/ day); format: functional, Mus musculus; in short: as §4
[39] = system: Lewis lung carcinoma cell line; assay: Percentage inhibition of tumor growth at the lewis lung dose of 1.3 (mg/kg/ day); (p<0001); format: functional, Mus musculus; in short: as §4
[40] = system: Lewis lung carcinoma cell line; assay: Percentage inhibition of tumor growth at the lewis lung dose of 2.3 (mg/kg/ day); (p<0001); format: functional, Mus musculus; in short: as §4
[41] = system: Lewis lung carcinoma cell line; assay: Antitumor activity in vivo expressed as the percentage increase in life span at the lewis lung dose of 0.77 (mg/kg/day); format: functional, Mus musculus
[42] = system: Lewis lung carcinoma cell line; assay: Antitumor activity in vivo expressed as the percentage increase in life span at the lewis lung dose of 1.3 (mg/kg/day); format: functional, Mus musculus
[43] = system: Lewis lung carcinoma cell line; assay: Antitumor activity in vivo expressed as the percentage increase in life span at the lewis lung dose of 2.3 (mg/kg/day); format: functional, Mus musculus
[44] = system: Lewis lung carcinoma cell line; assay: Antitumor activity in vivo expressed as the percentage increase in life span at the lewis lung dose of 4 (mg/kg/day); format: functional, Mus musculus
[45] = system: Lewis lung carcinoma cell line; assay: Percentage inhibition of tumor growth at the dose of 2.3 (mg/kg/ day); format: functional, Mus musculus; in short: as §4
[46] = system: Lewis lung carcinoma cell line; assay: Percentage inhibition of tumor growth at the dose of 4 (mg/kg/ day); format: functional, Mus musculus; in short: as §4
P388 [47] = assay: Increased life span at the P388 dose of 0.8 (mg/kg/day); format: functional, Mus musculus; in short: as §5
P388 [48] = assay: Increased life span at the P388 dose of 1.3 (mg/kg/day); format: functional, Mus musculus; in short: as §5
P388 [49] = assay: Increased life span at the P388 dose of 2.3 (mg/kg/day); format: functional, Mus musculus; in short: as §5

Row | Compound | EC50 (ACHN) [µg/mL] | EC50 (A549) [µg/mL] | EC50 [1] [µg/mL] | EC50 (Homo sapiens) [µg/mL] | EC50 [3] [µg/mL] | EC50 [4] [µg/mL] | Survivors (L1210 [5]) | ILS max (L1210 [6]) [%] | bwc [12] [g] | bwc [13] [g] | bwc [17] [g] | IC50 (P388 [19]) [µM] | ILS max (P388 [20]) [%] | EC50 [23] [µg/mL] | EC50 [24] [µg/mL] | EC50 (SBC-3) [µg/mL] | IC50 [25] [µM] | IC50 (Tubulin) [µM] | EC50 (COLO 320DM [26]) [µg/mL] | bwc [35] [g] | other results
1 | COc1cc([C@@H]2c3cc4c(cc3[C@@H](CCN3CCC(N5CCCCC5)CC3)C3COC(=O)[C@@H]32)OCO4)cc(OC)c1O.Cl.Cl (some centres not stated) | 1.1 | 1 | 13 | 0.31 | 0.18 | 2.7 | 6 | 102 | 0.3 | -0.5 | -1.6 | 0.0033 | 143 | 4 | 35 | 0.16 | 29.8 | > 167 | – | – | EC50 (COLO 320DM [2]): 2.1 µg/mL; ILS max [7]: 43%; ILS max [8]: 63%; ILS max [9]: 133%; ILS max [10]: -13%; ILS max [11]: -44%; Inhibition [14]: 40%; Inhibition [15]: 50%; Inhibition [16]: 91%; bwc [18]: -4.1 g; ILS max (P388 [21]): 202%; ILS max (P388 [22]): 231%
2 | COc1cc([C@@H]2c3cc4c(cc3[C@@H](CCN3CCN(C)CC3)C3COC(=O)[C@@H]32)OCO4)cc(OC)c1O.Cl.Cl (some centres not stated) | 2 | 0.76 | 9.3 | 0.13 | 0.25 | 1.6 | – | – | -0.9 | – | – | 0.003 | 182 | 2.9 | 5.8 | 0.28 | 33.6 | > 132 | 0.99 | -3.3 | Survivors (L1210 [27]): 1; ILS max (L1210 [28]): 140%; ILS max [29]: 24%; ILS max [30]: 67%; ILS max [31]: 91%; ILS max [32]: 127%; bwc [33]: 0.9 g; bwc [34]: 0.3 g; ILS max (P388 [36]): 112%; ILS max (P388 [37]): 67%; Inhibition [38]: 37%; Inhibition [39]: 81%; Inhibition [40]: 96%
3 | COc1cc([C@@H]2c3cc4c(cc3[C@@H](CCN(C)CCN(C)C)C3COC(=O)[C@@H]32)OCO4)cc(OC)c1O.Cl.Cl (some centres not stated) | 2 | 0.82 | 13 | 0.23 | 0.33 | 2.8 | 6 | 103 | 0.44 | -0.7 | -2.9 | 0.001 | – | 3.5 | 14 | 0.41 | 32.5 | > 99 | 2 | 0.2 | ILS max [41]: 38%; ILS max [42]: 72%; ILS max [43]: 90%; ILS max [44]: 209%; Inhibition [45]: 51%; Inhibition [46]: 95%; ILS max (P388 [47]): 116%; ILS max (P388 [48]): 196%; ILS max (P388 [49]): 236%
